Experimental data from ChEMBL document CHEMBL1136531, “Sphingomyelin analogues as inhibitors of sphingomyelinase” (Bioorg Med Chem Lett, 2003).

The molecules below were run against T1, Sphingomyelin phosphodiesterase 2 (Rattus norvegicus, UniProt Q9ET64) (assay: Inhibitory concentration against the membrane neutral magnesium-dependent Sphingomyelinase (N-SMase) using rat brain microsomes as the enzyme source).
T1 sequence (Q9ET64 whole entry): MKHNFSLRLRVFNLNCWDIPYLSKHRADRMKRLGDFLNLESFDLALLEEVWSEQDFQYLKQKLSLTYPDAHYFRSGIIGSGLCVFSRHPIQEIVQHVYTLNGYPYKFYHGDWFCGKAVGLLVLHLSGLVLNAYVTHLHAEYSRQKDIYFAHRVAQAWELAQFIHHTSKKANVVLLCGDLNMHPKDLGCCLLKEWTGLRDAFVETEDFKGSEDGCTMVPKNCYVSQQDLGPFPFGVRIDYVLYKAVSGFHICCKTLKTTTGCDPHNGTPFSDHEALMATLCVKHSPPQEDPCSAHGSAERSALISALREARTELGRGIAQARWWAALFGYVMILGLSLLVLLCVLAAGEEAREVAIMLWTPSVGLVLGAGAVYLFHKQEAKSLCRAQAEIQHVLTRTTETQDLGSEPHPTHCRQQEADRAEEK
In short: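 Rat brain microsomes served as the enzyme source and were incubated 25 min at 37 °C with 0.3mM ¹⁴C-labelled sphingomyelin in 100 mM Tris–HCl (pH 7.5), 20 mM MgCl₂ and 0.25% Triton X-100, across a range of inhibitor concentrations. Released radioactive phosphorylcholine was separated by chloroform/methanol (2/1) extraction and counted by scintillation in the aqueous phase. IC₅₀ was derived from these counts.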

IC50 | SMILES
> 100 µM | CCCCCCCCCCCCC/C=C/[C@@H](O)[C@H](COC(=O)NCc1ccncc1)NC(=O)OC(C)(C)C
8.7 µM | CCCCCCCCCCCCC/C=C/[C@@H](O)[C@H](COC(=O)NCC[N+](C)(C)C)NC(=O)C(C)(C)C
4.1 µM | CCCCCCCCCCCCC/C=C/[C@@H](O)[C@H](COC(=O)NCCN(C)C)NC(=O)C(C)(C)C
77 µM | CCCCCCCCCCCCC/C=C/[C@@H](O)[C@H](COC(=O)NCCC(C)(C)C)NC(=O)C(C)(C)C
> 100 µM | CCCCCCCCCCCCC/C=C/[C@@H](O)[C@H](COC(=O)NCc1ccncc1)NC(=O)CCCCCCCCCCCCCCCCC
8.2 µM | CCCCCCCCCCCCC/C=C/[C@@H](O)[C@H](COC(=O)NCc1ccc(N(C)C)cc1)NC(=O)C(C)(C)C
4.9 µM | CCCCCCCCCCCCC/C=C/[C@@H](O)[C@H](COC(=O)NCCCN(C)C)NC(=O)C(C)(C)C
> 100 µM | CCCCCCCCCCCCC/C=C/[C@@H](O)[C@H](COC(=O)NCc1ccncc1)NC(C)=O
7.9 µM | CCCCCCCCCCCCC/C=C/[C@@H](O)[C@H](COC(=O)Nc1ccccn1)NC(=O)C(C)(C)C
1.8 µM | CCCCCCCCCCCCC/C=C/[C@@H](O)[C@H](COC(=O)NCc1ccncc1)NC(=O)C(C)C
18 µM | CCCCCCCCCCCCC/C=C/[C@@H](O)[C@H](COC(=O)NCCN(C(C)C)C(C)C)NC(=O)C(C)(C)C
5 µM | CCCCCCCCCCCCC/C=C/[C@@H](O)[C@H](COC(=O)NCc1ccccn1)NC(=O)C(C)(C)C
8.4 µM | CCCCCCCCCCCCC/C=C/[C@@H](O)[C@H](COC(=O)NCCc1ccccn1)NC(=O)C(C)(C)C
2.1 µM | CCCCCCCCCCCCC/C=C/[C@@H](O)[C@H](COC(=O)NCc1cccnc1)NC(=O)C(C)(C)C
31 µM | CCCCCCCCCCCCC/C=C/[C@@H](O)[C@H](COC(=O)CCCN(C)C)NC(=O)C(C)(C)C
> 100 µM | CCCCCCCCCCCCC/C=C/C(O)C(N)COC(=O)NCc1ccncc1 (single isomer, unassigned)
